A selection: hits, their analogues and other compounds. The true share with any hit is near 4.9%.
STAT3 activator: STAT3 signaling activation; U3A cells, IL-6 STAT3-luciferase reporter, luminescence; 100% = signal with IL-6 EC80 alone; activation (% of control), % at 5.6 µM; 0.91% of 190,000 active;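 active = activation above the screen-wide mean of compound activation plus 3 SD, cut at about 130% in these data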
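Material: human U3A cells carrying STAT3-luciferase construct. Measured by: reporter luminescence signal. Timing: compound 1 h, then IL-6 6 h at 37 °C.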
STAT1 activator: activators of IFN-gamma induced STAT1 signaling. NIH 3T3 STAT1-luciferase reporter, luminescence; 100% = IFN-gamma alone, no compound. activation (% of control), % at 5.5 µM. 2.6% of 200,000 active. AID 932;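 active = activation above the screen-wide mean activation plus 3 SD, cut at about 130% in these data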
STAT1 inh: STAT1 signaling inhibition; NIH 3T3 STAT1-luciferase reporter, IFN-gamma, luminescence; 0.35% of 200,000 active; inhibition, % at 5.5 µM;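 active = inhibition above a set limit, the mean inhibition across all tested compounds plus 3 SD, cut at about 34% in these data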
APP 5'UTR act: activates APP 5'UTR luciferase reporter; SH-SY5Y APP 5'UTR luciferase reporter, luminescence; zero percent = DMSO vehicle wells; activation, % at 2 µM; 1% of 190,000 active; AID 1276;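 active = activation above a set limit, based on mean plus 3 SD of controls, cut at about 140% in these data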
NF-kB expr up: NF-kB expression increase, human neuronal cells; NF-kB reporter expression; hits give high values; fold change at 12.5 µM; 1.6% of 190,000 active; in the data active = fold change above about 3.3
STAT3 inh: reduces IL-6 driven STAT3 reporter signal. inhibition, % at 5.5 µM. U3A cells, IL-6 STAT3-luciferase reporter, luminescence; host cell line lacks STAT1. 0.89% of 190,000 active;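 active = inhibition above the mean inhibition across all screened compounds plus 3 SD, cut at about 44% in these data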
Each line names hits and unclear results; the compound was inactive in the other large screens.

O=C(CC(Nc1ccccc1)C(=O)O)c1ccccc1 (configuration not stated)	NF-kB expr up 3.3 (no result: STAT3 activator, STAT1 activator, STAT1 inh, APP 5'UTR act, STAT3 inh)
Cc1ccc(C(c2c(C)nn(-c3ccccc3)c2N)c2c(C)nn(-c3ccccc3)c2N)cc1	none
c1ccc(SCCOCCn2cncn2)cc1	none
O=C(/C=C\Nc1ccc2c(c1)OCO2)c1cccs1	STAT1 inh 65, APP 5'UTR act 178, NF-kB expr up 6.3, STAT3 inh 90
Cc1ccc(Nc2ncnc3nc[nH]c23)cc1Cl	NF-kB expr up 3.31
O=[N+]([O-])c1cccn2cc(-c3ccc(Br)cc3)nc12	STAT1 activator 140.0 (no result: NF-kB expr up)
CCOC(=O)C1=C(O)C(=O)N(Cc2ccccc2)CC1	none
O=C1C2C3C=CC(C4CC34)C2C(=O)N1/N=C/c1c[nH]c2ccccc12 (configuration not stated)	STAT1 activator 133.4
CCOC(=O)NC1(NC2CCCCC2)Oc2ccccc2O1	none
Cc1cc(C)c(C#N)c(SCC(=O)Nc2ccccc2C)n1	none
O=C(Nc1cccc(-c2nc3cccnc3s2)c1)C1c2ccccc2Oc2ccccc21	none
O=c1[nH]c2ccccc2nc1/C=C/c1ccc(Cl)cc1	STAT1 activator 132.9, APP 5'UTR act 167.4
CCN(CC)C(=S)SCC(=O)c1ccc(F)cc1	STAT1 activator 133
COc1cc(O)sc1C=Nc1ccc(Cl)cc1	STAT1 activator 132.2
COc1ccc(C(=O)NCCn2ccc3ccccc32)cc1	NF-kB expr up 4
O=C1C(Cl)=C(NC2CCCCC2)C(=O)N1c1ccc(Cl)cc1	STAT1 activator 141
CCC(=O)N1CCN(c2nc3ccccc3s2)CC1	STAT1 activator 129
COC(=O)c1ccc(COC(=O)c2ccc(SC)cc2OC)cc1	STAT1 activator 135
O=C(O)c1ccc(Sc2nnnn2-c2ccccc2)c([N+](=O)[O-])c1	none
CC(C)CC(=O)Nc1cc2nn(-c3ccccc3)nc2cc1Cl	none (no result: APP 5'UTR act)
Cc1ccc(S(=O)(=O)c2c(C)nn(C(C)(C)C)c2OC(=O)c2ccco2)cc1	STAT1 activator 137.8
COc1cc(/C=C2\CCc3ccccc3C2=O)cc(OC)c1OC	none
CC(C)(C)c1ccc(C(=O)Nc2cnccn2)cc1	APP 5'UTR act 173, NF-kB expr up 6.4
CC(=O)C1=C(NC(=O)c2ccc(F)cc2)CC2C1C2(C)C (configuration not stated)	none
CC(=O)c1cn(CC(=O)NCc2cccnc2)c2ccccc12	none
COc1ccc(-c2nnc(NC(=O)C(C)C)s2)c(OC)c1	STAT1 activator 133
COc1cccc(Nc2ncnc3nc[nH]c23)c1	none
Cc1ccc(NC(=O)CC(NCC2CCCO2)C(=O)O)cc1C (configuration not stated)	none
COc1ccc(CCNC(=O)c2cc(-c3ccco3)on2)cc1OC	NF-kB expr up 4.5
O=C(CSc1ccsc1[N+](=O)[O-])NCCc1ccccc1	STAT3 activator 136
O=[N+]([O-])c1cccnc1N/N=C/c1ccccc1O	STAT1 activator 130.0
COc1ccc(CC(=O)Nc2cccc(C(=O)Nc3cccc(C)c3)c2)cc1	none
O=C(c1ccc2c(c1)OCCO2)N1CCCC(CNS(=O)(=O)c2cccs2)C1 (configuration not stated)	none
Nc1ccc2nn(-c3cccc4ccccc34)nc2c1	none
Cc1[nH]c2ccccc2c1N=Nc1ccccc1C(=O)O	STAT3 activator 135
CCOC(=O)c1ccccc1N/C=C/C(=O)c1cccs1	none
Cc1ccc(C(=O)CCNc2ccc(F)c(Cl)c2)o1	NF-kB expr up 5.4
CCOC(=O)NC(=O)/C(C#N)=C(/C)N(C)C	none
COc1ccc(-c2cc3nc(C)cc(C)n3n2)cc1	STAT3 activator 155.9, STAT1 activator 134.7, NF-kB expr up 3.57
CCOc1ccc(C2C(C(=O)/C=C/c3ccco3)=C(O)C(=O)N2CCN2CCOCC2)cc1OC (configuration not stated)	none
CCOC(=O)N1CCN(C(=O)CCSc2ccccc2)CC1	STAT1 activator 133.8
Cc1noc(C)c1N=Nc1ccccc1C(=O)O	none
Clc1ccc(-c2cc(CSc3ccccc3)on2)cc1	STAT1 activator 135.9, NF-kB expr up 6.18 (no result: APP 5'UTR act)
Cc1cc(C)c(S(=O)(=O)N2CCCOC2CNC(=O)C(=O)NCCc2c[nH]c3ccccc23)c(C)c1 (configuration not stated)	none
CCOC(=O)c1nc(-c2ccccc2)oc1N1CCOCC1	none
CCOc1cnc(-c2ccc(Cl)cc2)o1	STAT1 activator 139.6
CCOc1ncccc1C(=O)OCc1ccc(C(=O)OC)cc1	STAT3 activator 137, STAT1 activator 130
CCCCNC(=O)CNC(=S)N(Cc1cc(OC)c(OC)c(OC)c1)C1CCCC1	none
CC1CCC/C(=N\NC(=S)Nc2ccccc2)C1 (configuration not stated)	none
Oc1c(C(Nc2ccccn2)c2ccccn2)ccc2cccnc12 (configuration not stated)	NF-kB expr up 7
COc1ccc(-n2c(C)cc(/C=N/Nc3nnc(C)n3N)c2C)cc1	STAT1 activator 131
CC1CCCCN1CC(=O)Nc1ccccc1Sc1ccccc1 (configuration not stated)	none
O=C(N/N=C/c1cccc(Oc2ccccc2)c1)c1ccccc1Br	none
COc1ccccc1Nc1ccncc1[N+](=O)[O-]	none
COc1ccc2nc3ccccc3nc2c1	STAT1 activator 144
C/C(=N\NC(=O)c1ccc(Cl)c(S(=O)(=O)Nc2ccccc2Cl)c1)c1ccncc1	none
Nc1ccccc1NC(=O)c1ccccc1	NF-kB expr up 3.9
O=C(NCCc1c[nH]c2ccccc12)c1cnc2sccn2c1=O	STAT3 activator 134.5
Cc1cccc(/C=N\Nc2cn[nH]c(=O)c2Cl)c1	none
COc1ccc(-c2noc(-c3cccnc3)n2)cc1OC	STAT1 activator 140
Cc1ccc2c(c1)C(O)(c1c(C)[nH]c3ccccc13)C(=O)N2 (configuration not stated)	STAT3 activator 134.4
COCCn1c(=NC(=O)c2cc3ccccc3oc2=O)sc2cc(S(N)(=O)=O)ccc21	none
CCN(CC)S(=O)(=O)c1ccc(Cl)c(C(=O)Nc2cc(C)nn2-c2ccccc2C(F)(F)F)c1	none
Cc1sc(=NC(=O)c2ccco2)n(C)c1-c1ccc(F)cc1	none

Bioassay records deposited in PubChem BioAssay by several laboratories.
